# Hits are enriched below; roughly 6% of the tested compounds scored in any of these assays.
# HUVEC prolif 384 – blocks proliferation of human endothelial cells; HUVEC proliferation, CellTiter-Glo luminescence, 72 h; hits give low values; viability, % at 10 µM (by protocol); 86,000 compounds, 1.1% hits;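 active means viability at or below 30%; inactive means viability above 30%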;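 further: 100% = median luminescence of DMSO-only cell control wells on each plate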
# cytoskel mod – modifiers of cytoskeleton assembly. HUVEC TNFa F-actin phalloidin imaging, high content. inhibition, % at 2 µM. 91,000 compounds, 0.18% hits;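 active means inhibition above the batch mean plus 3 SD and confirmed as a hit by visual image inspection, cut at about 30% in these data, passing the limit was not always enough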
# PTK2B oligo ant – antagonists of human Pyk2 oligomerization | z-score (the deposit names both 25 µM and 10 µM) | Q14289 | 99,000 compounds, 0.83% hits | Q293 cells, Pyk2 FERM NanoBiT luminescence; hits give low values;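 active means Z-score of -3 or lower, scaled per plate to the spread of control and sample wells; inactive means z-score above -3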;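 further: negative z-score means lost luminescence so less FERM oligomerization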
# Target sequence (Q14289 whole entry, looked up): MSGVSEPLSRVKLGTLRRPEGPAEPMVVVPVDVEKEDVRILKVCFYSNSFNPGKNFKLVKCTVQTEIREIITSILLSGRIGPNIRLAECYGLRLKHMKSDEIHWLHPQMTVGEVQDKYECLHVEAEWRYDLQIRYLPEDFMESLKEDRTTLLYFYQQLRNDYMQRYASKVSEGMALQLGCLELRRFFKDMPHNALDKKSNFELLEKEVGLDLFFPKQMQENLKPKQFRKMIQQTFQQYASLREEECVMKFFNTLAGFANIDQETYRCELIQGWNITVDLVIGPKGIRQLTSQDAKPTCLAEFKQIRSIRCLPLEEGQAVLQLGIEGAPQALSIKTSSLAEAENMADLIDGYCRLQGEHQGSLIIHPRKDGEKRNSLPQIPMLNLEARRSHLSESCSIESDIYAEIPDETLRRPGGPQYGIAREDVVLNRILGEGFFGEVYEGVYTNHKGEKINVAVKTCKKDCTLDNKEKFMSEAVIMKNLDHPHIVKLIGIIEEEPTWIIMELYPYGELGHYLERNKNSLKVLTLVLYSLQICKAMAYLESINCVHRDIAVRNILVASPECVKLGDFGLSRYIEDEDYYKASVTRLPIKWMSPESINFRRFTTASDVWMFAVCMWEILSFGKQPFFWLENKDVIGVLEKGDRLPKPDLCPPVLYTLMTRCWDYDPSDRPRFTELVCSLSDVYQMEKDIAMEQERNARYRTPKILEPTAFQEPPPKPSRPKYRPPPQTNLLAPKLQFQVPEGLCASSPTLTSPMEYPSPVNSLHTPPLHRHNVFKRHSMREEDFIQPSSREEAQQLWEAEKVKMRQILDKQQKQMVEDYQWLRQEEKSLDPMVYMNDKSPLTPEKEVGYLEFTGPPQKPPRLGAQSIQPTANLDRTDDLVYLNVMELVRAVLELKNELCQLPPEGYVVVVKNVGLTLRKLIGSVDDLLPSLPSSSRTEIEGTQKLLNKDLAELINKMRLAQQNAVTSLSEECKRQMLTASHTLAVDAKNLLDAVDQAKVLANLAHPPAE
# H69AR growth 86K – blocks growth of human H69AR lung tumor cells; H69AR lung tumor viability, ATP luminescence, 72 h; hits give low values; viability, % at 10 µM; 85,000 compounds, 6% hits;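 active means viability at or below 40%; inactive means viability above 40%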;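 further: multidrug resistant small cell line overexpressing MRP-1 efflux transporter; 100% = mean luminescence of untreated control wells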
# Fibroblast inh – blocks proliferation of human lung fibroblasts | AID 719 | LL 47 human lung fibroblast viability, ATP luminescence; hits give low values | 85,000 compounds, 1.1% hits | viability, % at 10 µM;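 active means viability at or below 50% in the single dose screen; inactive means viability above 50%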;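 further: compound exposure lasted 72 h before the ATP readout; 100% = median luminescence of untreated cell-only wells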
#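 Benchmarks: Cell-only wells, no compound | Test system: LL 47 human lung fibroblasts, passage 12 or lower | Input: 1,150 cells/well | Measured by: CellTiter-Glo luminescence measuring cellular ATP | Medium: IMEM, 15% FBS supplement | Schedule: Overnight attachment after seeding, then 72 h compound exposure at 37 °C | Doses: Compound addition at 0.1% DMSO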
# Jurkat viability – cytotoxicity toward Jurkat cells. inhibition, % at 4 µM. 56,000 compounds, 1.2% hits. Jurkat E6.1 viability, ATP luminescence, 48 h;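 active means inhibition above the mean inhibition of all tested compounds plus 3 SD, cut at about 28% in these data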
# An asterisk follows results filed as active; x = no result shown.
SMILES,HUVEC prolif 384,cytoskel mod,PTK2B oligo ant,H69AR growth 86K,Fibroblast inh,Jurkat viability
COCc1c(C(=O)OCc2nc(N)nc(Nc3ccccc3C)n2)oc2ccccc12,x,2.6,-1.71,x,x,1.5
Cc1ccc(C(=O)Nc2sc3c(c2C(=O)NCc2ccco2)CCCC3)cc1,44.4,16.9,-2.31,11.2*,96.3,x
NS(=O)(=O)c1ccc(CCNC(=O)NC2(C(F)(F)F)Oc3ccccc3O2)cc1,71.1,-7.8,1.19,20.5*,80.6,x
O=C(NCc1nc2ccccc2[nH]1)c1cccs1,108.1,3.9,x,97.5,109.5,-3.7
C=CCn1c(SCn2nnc3ccccc3c2=O)nnc1C1CCCCC1,103.5,53.2,0.27,100.6,90.2,-1.8
CCCCOc1ccc(C2OC34CCCCC3C(C#N)(C#N)C2(C#N)C(=N)O4)cc1 (centres undefined),83.5,3.0,0.39,42.7,88.3,x
CSc1nc(N2CCOCC2)c2ccccc2n1,97.5,-15.0,-0.34,80.9,96.5,-1.1
CCOCCn1c(CN2CCOCC2)nc2c1c(=O)[nH]c(=O)n2C,102.8,x,x,93.8,103.1,-5.4
Cc1cc(C(F)(F)F)nn1CC(=O)N1CCOCC1,101.8,-13.2,0.42,103.3,101.7,x
Cc1ccc2nc(Nc3ccc4[nH]c(=O)[nH]c4c3)c(-n3nc(C)cc3C)nc2c1,x,5.9,-1.23,x,x,0.9
COc1ccccc1N1CCN(c2nc(C)nc3c2oc2ccccc23)CC1,43.4,-12.0,-1.17,41.4,53.4,76.8*
Cc1nn(Cc2ccc(Cl)cc2)c(C)c1NC(=O)c1cc(-c2ccco2)on1,85.5,-12.5,-0.12,96.0,94.8,15.5
CCOc1ccc(NC(=O)CCN2CCCCC2)cc1,92.8,17.5,0.03,97.1,x,-3.0
C[C@]12CC[C@@H]3c4ccc(O)cc4[C@@H](O)C[C@H]3[C@@H]1CC[C@@H]2O,96.5,x,x,84.1,95.4,x
COc1nc2c(C)cccc2cc1-c1noc(-c2ccco2)n1,75.4,-13.6,-0.7,54.5,94.1,-8.1
CCc1ccc(NS(=O)(=O)c2cccs2)cc1,88.8,-15.6,-0.3,99.7,99.2,1.9
CCCOc1c(Br)cc(/C=N/O)cc1OC,63.1,-2.9,-0.06,30.0*,97.8,x
Cc1cc(Nc2ccc(Cl)cc2)n(-c2ccccc2)n1,82.9,-1.3,-1.88,95.2,54.1,x
CCN1CCc2nc(NC(=O)c3ccccc3)sc2C1,x,-3.8,1.32,x,x,x
O=C(Nc1ccc(S(=O)(=O)Nc2nccs2)cc1)C1CCCCC1,98.7,x,-0.21,96.5,106.8,-2.8
CCOC(=O)c1c(NC(=O)CSc2n[nH]c(CNc3ccccc3)n2)sc(C)c1C,45.8,-3.4,-0.38,31.4*,73.6,x
Cn1c(=O)c2c(nc(NCc3ccc4c(c3)OCO4)n2Cc2ccccc2)n(C)c1=O,89.4,-12.3,-1.68,28.8*,96.6,x
Cc1ccc2[nH]c(C)c(/C=N/Nc3nc4ccccc4s3)c2c1,41.9,10.0,-0.23,4.6*,63.4,x
O=C(O)c1ccc2c(c1)C(=O)N(C(Cc1ccc(O)cc1)C(=O)O)C2=O (centres undefined),88.6,-8.6,0.54,89.3,94.6,7.2
Cc1c(C(=O)N2CCOCC2)[nH]c2c1C(=O)CC(c1ccccc1Cl)C2 (centres undefined),56.5,-17.7,-0.16,21.9*,62.4,82.2*
SMILES,HUVEC prolif 384,cytoskel mod,PTK2B oligo ant,H69AR growth 86K,Fibroblast inh,Jurkat viability
CCN(CC)c1ccc(-c2nn3c(-c4n[nH]c5c4CCC5)nnc3s2)cc1,33.1,-25.6,-2.86,21.7*,44.7*,97.2*
On1onc2c3cc(-c4ccccc4)nc3ccc21,40.4,0.5,-2.77,6.0*,22.6*,98.4*
COC(=O)Nc1ccc(S(=O)(=O)Nc2cccc3ccccc23)cc1,79.8,5.9,-0.38,35.5*,x,x
CC(=O)NCCc1ccc(S(=O)(=O)Nc2cccnc2)cc1,99.6,-3.3,-0.22,103.0,104.3,-6.1
CCOC(=O)c1cnc(-n2nc(C)cc2C)nc1NCCc1ccccc1,59.6,19.3,-0.98,1.9*,45.4*,11.6
Clc1ccc(-c2cc(COc3ccc4ccccc4c3)no2)cc1,x,17.8,0.73,x,x,x
Cc1nn(CC(=O)Nc2ccc3c(c2)oc2ccccc23)c(=O)c2ccccc12,39.3,1.2,-0.96,3.3*,105.2,3.7
CCOC(=O)c1cccc2c1-c1ccccc1/C2=N/O,14.1*,-2.3,-2.36,27.5*,88.6,14.8
COC(=O)C(NC(=O)c1ccc(C)cc1)(Nc1cccc(C)n1)C(F)(F)F (centres undefined),101.7,-2.6,-0.2,97.9,98.6,x
CCCOC(=O)c1ccc(Oc2c(-c3ccc(O)cc3O)n[nH]c2C)cc1,55.9,3.2,-2.13,59.1,99.1,0.3
COc1cc(/C=C/C(=O)c2c(O)cc(C)oc2=O)cc(OC)c1O,78.8,x,-0.45,24.9*,69.7,x
COc1ccc(-n2nnnc2-c2cccc(OC)c2)cc1,49.3,-7.4,-0.64,25.7*,58.1,78.0*
Cc1c(Cl)c(C(F)(F)F)nn1CC(=O)N1CCSCC1,x,-5.6,-0.19,x,x,x
COc1ccc(N2CCN(Cc3nc(N)nc(Nc4ccc(C)c(Cl)c4)n3)CC2)cc1,64.0,-12.4,-0.37,23.0*,97.6,-2.2
Cc1ccc2c(c1)c1ncnc(N3CCC4(CC3)OCCO4)c1n2C,74.5,3.5,x,29.3*,89.6,-3.2
O=C(Oc1c(Cl)cc(Cl)c2cccnc12)c1ccco1,30.5,-2.0,-2.6,1.8*,43.1*,x
CN1CC(=O)NC1=NC(=O)c1cc(F)c(F)cc1Cl,99.7,-3.8,0.56,95.0,99.0,-5.8
COc1ccc(C(c2c[nH]c3ccccc23)c2c[nH]c3ccccc23)cc1O,36.6,5.0,x,7.2*,82.0,x
COc1ccc(-c2cc(C(F)(F)F)n3nc(C(=O)NCc4ccco4)cc3n2)cc1,90.4,-2.6,-0.64,83.8,87.1,-2.5
COC(=O)c1sccc1NC(=O)c1ccc2c(c1)OCO2,63.8,8.1,-1.53,38.8*,28.8*,x
N#Cc1c(C(F)(F)F)cc(-c2ccccc2)nc1SCC(=O)Nc1sc2c(c1C#N)CCC2,x,29.8,0.52,x,x,x
CSc1cc(-c2ccccc2)n(Cc2ccccc2Cl)c(=O)c1C#N,62.1,x,-0.93,4.8*,54.5,x
CCOC(=O)/C(=N\Nc1ccc(OC)cc1)c1csc(Nc2ccccc2)n1,84.5,-9.6,-1.2,23.6*,107.8,x
COc1ccc(S(=O)(=O)Nc2cccc(N(C)S(C)(=O)=O)c2)cc1Br,x,x,-1.42,x,x,x
CC1CC(C)CN(Cc2nc3c(c(=O)n(C)c(=O)n3C)n2Cc2ccccc2Cl)C1 (centres undefined),x,x,x,x,x,3.7
Cc1ccc(Nc2nc(N)nc(CN3CCN(Cc4ccc5c(c4)OCO5)CC3)n2)cc1Cl,65.6,23.6,-0.85,14.0*,84.7,5.3
COc1ccc(CC(=O)Nc2oc(-c3ccccc3)c(-c3ccccc3)c2C#N)cc1OC,x,13.4,-3.3*,x,x,16.5

# From PubChem BioAssay
